Data on 37 molecules can be found in ChEMBL document CHEMBL1149490, “SAR of biphenyl carboxamide ligands of the human melanin-concentrating hormone receptor 1 (MCH R1): discovery of antagonist SB-568849” (Bioorg Med Chem Lett, 2006).

Data set [1] has as its target T1, Melanin-concentrating hormone receptor 1 (Homo sapiens, UniProt Q99705). As to the kind of experiment: Displacement of radiolabeled iodo-MCH from human MCHR1 expressed in HEK293 cells. Type of data set: cell-based.
A short description of data set [2]: Clearance in rat at 0.3 mg/kg/hr, iv. The arrangement: route intravenous. Type of data set: ADME, organism-based. The note with it: in vivo. In short, it runs like this:
(§1)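 Rats given compound dissolved in 2% (v/v) DMSO in 5% (w/v) aqueous dextrose by constant iv infusion over 12 h, target 0.3 mg free base/kg/h, for steady-state brain:blood measurement. Blood clearance is the initial elimination rate from blood per unit body mass after this iv dosing.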

Data set [3] deals with Liver microsomes. As to the kind of experiment: Intrinsic clearance in rat liver microsome. Type of data set: ADME. In short, it runs like this:
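Rat liver microsomes at 0.5 mg/mL protein, starting compound 0.5 µM. Compound loss followed as a concentration-time profile. First-order rate constant K taken from the profile; CLi = K·V, scaled and given in mL/min/g liver.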
(In general: Liver microsomes are a subcellular fraction often used to study metabolism.)

Data set [4] in a line: Ratio of drug level in brain against blood in rat 0.3 mg/kg/hr, iv. The note with it: read-out: BBR. Also on record: route intravenous. Type of data set: ADME, organism-based. In short, it runs like this:
as §1

Data set [5] is described as follows: AUC in Sprague-Dawley rat. The class given is ADME, organism-based. The note with it: plasma. In short, it runs like this: (§2)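 Cannulated Sprague-Dawley rats (n ≥ 3), crossover over two study days: iv infusion of buffered compound at 10 mL/kg/h, target 1.0 mg pfb/kg, blood sampled up to 24 h. After ≥2 days recovery, oral gavage of a suspension in aq methylcellulose (1.5 mg pfb/mL, 2 mL/kg), target 3 mg pfb/kg, blood sampled pre-dose and up to 27 h.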

In data set [6] the target is Melanin-concentrating hormone receptor (Homo sapiens) (UniProt Q969V1+Q99705). In words: Antagonizing effect on MCH-stimulated CRF release in rat hypothalamus. Type of data set: functional, tissue-based. The conditions noted are these: target entry is the homologue from another species.
Data set [7] can be described thus: Oral bioavailability in Sprague-Dawley rat. The class given is ADME, organism-based. The note with it: in vivo. In short, it runs like this:
as §2

A short description of data set [8]: Solubility in water. Type of data set: physicochemical.
Data set [9] is described as follows: Solubility in artificial cerebrospinal fluid. Type of data set: physicochemical.
Data set [10] in a line: Solubility of the compound. Type of data set: physicochemical.
Data set [11] addresses T2, 5-hydroxytryptamine receptor 2C (Homo sapiens, UniProt P28335).
T2 sequence (P28335 whole entry): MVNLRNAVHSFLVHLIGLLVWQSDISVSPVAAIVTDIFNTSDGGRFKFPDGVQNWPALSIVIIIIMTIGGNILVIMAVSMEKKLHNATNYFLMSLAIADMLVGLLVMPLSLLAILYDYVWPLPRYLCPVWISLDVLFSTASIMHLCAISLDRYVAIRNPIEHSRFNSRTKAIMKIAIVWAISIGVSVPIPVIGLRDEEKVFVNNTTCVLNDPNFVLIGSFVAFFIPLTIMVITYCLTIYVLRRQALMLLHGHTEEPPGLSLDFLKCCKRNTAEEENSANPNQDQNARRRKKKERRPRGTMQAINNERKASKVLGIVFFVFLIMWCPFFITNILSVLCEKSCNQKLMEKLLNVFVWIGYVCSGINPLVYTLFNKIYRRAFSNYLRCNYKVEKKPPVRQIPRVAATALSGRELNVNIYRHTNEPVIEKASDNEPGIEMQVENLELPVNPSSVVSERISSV
In words: Binding affinity to 5HT2C receptor.

Data set [12] concerns the target T1, Melanin-concentrating hormone receptor 1. As to the kind of experiment: Antagonist activity at human MCHR1 expressed in HEK293 cells assessed as inhibition of MCH-stimulated calcium mobilization. The class given is functional, cell-based. Put shortly: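 Stably transfected HEK293 cells re-seeded on poly-D-lysine and grown 24 h, loaded with fluorescent indicator in assay buffer plus probenecid, washed, then exposed to compound for 30 min. FLIPR readings taken before and after an EC80 concentration of MCH. Apparent pKb fitted to the MCH response with a 4-parameter logistic equation.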
A general note: A change in cytosolic calcium serves as a functional read-out for many receptors and channels.

Values after ≈ are worked out from the molar mass of the structure shown. Active and inactive are the calls of the source. No cut-off for these calls is given here.

T1 sequence (Q99705 whole entry): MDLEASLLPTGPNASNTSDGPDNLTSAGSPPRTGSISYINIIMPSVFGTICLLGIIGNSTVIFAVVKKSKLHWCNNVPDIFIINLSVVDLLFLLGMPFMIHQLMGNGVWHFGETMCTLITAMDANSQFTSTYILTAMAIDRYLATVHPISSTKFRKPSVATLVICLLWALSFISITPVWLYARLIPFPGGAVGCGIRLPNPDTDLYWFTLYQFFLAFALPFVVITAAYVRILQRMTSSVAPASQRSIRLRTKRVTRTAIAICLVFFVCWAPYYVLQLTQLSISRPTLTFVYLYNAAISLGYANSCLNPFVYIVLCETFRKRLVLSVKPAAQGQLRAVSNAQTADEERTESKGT
Chain of Melanin-concentrating hormone receptor (Homo sapiens) (Q969V1 whole entry, looked up): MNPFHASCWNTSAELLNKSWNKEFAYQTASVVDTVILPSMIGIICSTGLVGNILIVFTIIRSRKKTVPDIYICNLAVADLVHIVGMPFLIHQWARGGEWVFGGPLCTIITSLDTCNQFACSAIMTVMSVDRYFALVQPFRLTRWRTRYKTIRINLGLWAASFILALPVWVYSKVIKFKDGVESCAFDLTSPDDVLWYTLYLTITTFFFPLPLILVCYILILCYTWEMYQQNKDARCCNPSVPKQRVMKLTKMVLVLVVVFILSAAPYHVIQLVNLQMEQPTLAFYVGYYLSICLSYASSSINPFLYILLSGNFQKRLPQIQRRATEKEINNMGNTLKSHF
Chain of Melanin-concentrating hormone receptor (Homo sapiens) (Q99705 whole entry, looked up): as the sequence (Q99705 whole entry) above

As usually defined, the Ki is a dissociation constant, usually derived from enzyme kinetics or from competition with a known ligand. Consider `COc1cc(NC(=O)c2ccc(-c3cccc(C(F)(F)F)c3)cc2)ccc1OCCN(C(C)C)C(C)C`, for which affinity in [1] was put at a Ki of 251 nM.
In turn, `COc1cc(N(C)C(=O)c2cccc(Oc3ccccc3)c2)ccc1OCCN(C(C)C)C(C)C` had an inhibition constant Ki in data set [1] of 398 nM.
On the same count and under the same terms, the figure for `CCN(CC)CCOc1ccc(N(CC)C(=O)c2ccc(-c3ccccc3)cc2)cc1OC` is 251 nM; for `COc1cc(NC(=O)c2ccc(C(C)(C)C)cc2)ccc1OCCN(C(C)C)C(C)C` it is over 10000 nM.
In general, clearance refers to a measure of how efficiently the substance is removed, as volume per time. Read a low clearance as inefficient removal. In data set [2], `COc1cc(N(C)C(=O)c2ccc(-c3ccccc3)cc2)ccc1OCCN1CCCC1` had a clearance of 57 mL/min/kg. In addition, the CL in data set [3] came out at 2 mL/min/g. Moreover, the Kp in data set [4] stood at 0.1. The Ki in data set [1] is 20 nM.
In turn, `COc1cc(NC(=O)c2cccc(-c3ccccc3)c2)ccc1OCCN(C(C)C)C(C)C` had an inhibition constant (Ki) in data set [1] of 5010 nM.
With `CCN(CC)CCOc1ccc(NC(=O)c2ccc(-c3ccccc3)cc2)cc1C(C)=O`, affinity in [1] was put at a Ki of 31.6 nM.
With `COc1cc(NC(=O)c2ccc(-c3ccc(C(F)(F)F)cc3)cc2)ccc1OCCN(C(C)C)C(C)C`, the inhibition constant (Ki) in data set [1] was 79.4 nM. This Ki lies about 2.5-fold higher than the previous one.
On the same count and under the same terms, next, `COc1cc(NC(=O)c2ccccc2)ccc1OCCN(C(C)C)C(C)C`: over 10000 nM.
`COc1cc(NC(=O)c2ccc(-c3ccccc3C)cc2)ccc1OCCN(C(C)C)C(C)C`: affinity in [1] was put at a Ki of 39.8 nM. This lies in the double-digit nanomolar range.
Same read-out and setting: next, `CCN(CC)CCOc1ccc(NC(=O)c2ccc(-c3ccccc3)cc2)cc1C(C)O` (stereo not given): 251 nM.
Still for that read-out and setting: the figure for `COc1cc(NC(=O)c2cccc(Oc3ccccc3)c2)ccc1OCCN(C(C)C)C(C)C` is 79.4 nM; for `COc1cc(NC(=O)c2ccc(-c3ccccc3)cc2)ccc1OCCN1CCCCC1` it is 39.8 nM.
As to `COc1cc(NC(=O)c2cccc(Cc3ccccc3)c2)ccc1OCCN(C(C)C)C(C)C`, the inhibition constant Ki in [1] is 158 nM.
`COc1cc(N(C)C(=O)c2ccc(C3CCCCC3)cc2)ccc1OCCN(C(C)C)C(C)C`: affinity in data set [1] was put at a Ki of 100 nM. Against the preceding molecule, the Ki is about 1.6-fold lower.
The molecule `COc1cc(NC(=O)c2ccc(-c3ccccc3)cc2)ccc1OCCN(C)Cc1ccccc1` showed a Ki in data set [1] of 50.1 nM.
`CC(C)N(CCOc1ccc(NC(=O)c2ccc(-c3ccccc3)cc2)cc1)C(C)C` gave a Ki in data set [1] of 63.1 nM.
Usually AUC stands for concentration integrated over time. As a reminder, the bioavailability is the share of a dose that reaches the circulation, judged against a reference dose that is usually intravenous. In the case of `CCN(CC)CCOc1ccc(N(C)C(=O)c2ccc(-c3ccc(C(F)(F)F)cc3)cc2)cc1OC`, the area under the curve (AUC) in data set [5] was 2.37 µM·h. For the same molecule, in data set [2], the clearance amounted to 16 mL/min/kg. Also, the result in data set [6] was Active. The molecule also returned a CL in data set [3] of 4 mL/min/g. Besides, the Kp in data set [4] amounted to 1. The same molecule showed a Ki in data set [1] of 20 nM. Besides, the bioavailability in [7] was found to be 30%.
As to `COc1cc(NC(=O)c2ccc(-c3ccccc3)cc2)ccc1OCCN(C)C`, in data set [1], the inhibition constant (Ki) is 50.1 nM.
In data set [1], `COc1cc(N(C)S(=O)(=O)c2ccc(-c3ccccc3)cc2)ccc1OCCN(C(C)C)C(C)C` gave an inhibition constant Ki of over 10000 nM.
In the case of `Cc1cc(OCCN(C(C)C)C(C)C)ccc1NC(=O)c1ccc(-c2ccccc2)cc1`, in data set [1], the Ki was 25.1 nM. This lies in the double-digit nanomolar range.
The solubility is the concentration that dissolves in the medium under given conditions. Low values mean little dissolved substance, high ones much dissolved substance. As to `COc1cc(N(C)C(=O)c2ccc(-c3ccccc3)cc2)ccc1OCCN(C(C)C)C(C)C`, the solubility in data set [8] and in [9] was over 500 µg/mL throughout. Moreover, in data set [3], the CL turned out to be 19 mL/min/g. The inhibitory constant (Ki) in [1] was 15.8 nM.
Take `COc1cc(NC(=O)c2cccc(C(=O)c3ccccc3)c2)ccc1OCCN(C(C)C)C(C)C`: the Ki in [1] was over 10000 nM.
On to `CCN(CC)CCOc1ccc(NC(=O)c2ccc(-c3ccccc3)cc2)cc1OC`, for which, in data set [3], the CL is 4 mL/min/g. In data set [1], this molecule gave a Ki of 31.6 nM.
Take `CCN(CC)CCOc1ccc(N(C)C(=O)c2ccc(-c3ccccc3)cc2)cc1OC`: in [2], the clearance worked out at 51 mL/min/kg. Moreover, the CL in data set [3] came out at 5 mL/min/g. Also, in [4], the Kp is 0.1. Also, affinity in [1] was put at a Ki of 20 nM.
In data set [1], `COc1cc(NS(=O)(=O)c2ccc(-c3ccccc3)cc2)ccc1OCCN1CCCC1` showed a Ki of over 10000 nM.
The same measure, in the same setting: next, `Cc1cc(NC(=O)c2ccc(-c3ccccc3)cc2)ccc1OCCN(C(C)C)C(C)C`: 63.1 nM.
Regarding `CC(C)N(CCOc1ccc(NC(=O)c2ccc(-c3ccccc3)cc2)cc1F)C(C)C`, the inhibition constant Ki in data set [1] was 398 nM.
The same measure, in the same setting: the figure for `COc1cc(NC(=O)c2ccc(Oc3ccccc3)cc2)ccc1OCCN(C(C)C)C(C)C` is 200 nM.
Usually pKb stands for the Kb on a negative log10 scale, so that one unit is a factor of ten. As to `COc1cc(NC(=O)c2ccc(-c3ccccc3)cc2)ccc1OCCN(C(C)C)C(C)C`, in [10], the solubility came out at 4 µg/mL (≈ 8.96 µM). In addition, in [2], the clearance was 67 mL/min/kg. This molecule also showed a CL in data set [3] of 9 mL/min/g. In [4], the Kp came to 2.7. Further, the inhibition constant (Ki) in [1] was 31.6 nM; in data set [11] it was 158 nM. The pKb in [12] came out at 7.5.
Molecule `CCc1cc(NC(=O)c2ccc(-c3ccccc3)cc2)ccc1OCCN(CC)CC` gave a Ki in data set [1] of 50.1 nM.
For the molecule `COc1cc(NC(=O)c2ccc(C3CCCCC3)cc2)ccc1OCCN(C(C)C)C(C)C`, the Ki in [1] is 25.1 nM. This Ki lies about 2-fold lower than the previous one.
On the same count and under the same terms, next, `COc1cc(N(C)C(=O)c2ccc(Cc3ccccc3)cc2)ccc1OCCN(C(C)C)C(C)C`: 79.4 nM.
In turn, `COc1cc(NC(=O)c2ccc(-c3ccccc3)c(C)c2)ccc1OCCN(C(C)C)C(C)C` had a Ki in data set [1] of 158 nM.
Still for that read-out and setting: the figure for `COc1cc(NC(=O)c2ccc(Br)cc2)ccc1OCCN(C(C)C)C(C)C` is over 6310 nM.
For `COc1cc(NC(=O)c2ccc(-c3ccccc3)cc2)ccc1OCCN1CCCC1`, in data set [3], the CL was found to be 2 mL/min/g. In addition, in data set [1], the Ki was 31.6 nM.
For the molecule `COc1cc(NC(=O)c2ccc(-c3ccccc3)cc2C)ccc1OCCN(C(C)C)C(C)C`, the inhibition constant (Ki) in [1] is 126 nM.
